Compound activity deposited in PubChem by several laboratories.
An excerpt weighted towards active compounds, which were near 1.7% of everything screened.
CaV13 FRET inh – Primary screen for inhibitors of IQ motif and Ca2+-dependent inactivation inhibitor domain binding in CACNA1D, Förster resonance energy transfer in living cells, …; HEK cells, CFP/YFP FRET ICDI-IQ, plate reader, 10 min; percent FRET-ratio fall versus neutral wells; inhibition, % at 12.3 µM; 0.098% of 340,000 active; AID 743397;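 active = mean replicate inhibition of at least 30% and at least 1% of replicates passing that level; inconclusive = only one of the two criteria is met; inactive = neither criterion is met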
SR-BI uptake up – SR-BI HDL lipid transfer activation | AID 504775 | CHO ldlA[mSR-BI] cells, DiI-HDL uptake fluorescence, 3 h; 100 = double the neutral-control signal | activation, % at 12.5 µM | 0.096% of 320,000 active;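 active = mean replicate activation of at least 60% and every replicate at or above 60%; inconclusive = mean or all-replicate condition met, but not both; inactive = mean below 60% and not all replicates reaching 60%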
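Test system: SR-BI-overexpressing, LDLR-lacking CHO cells. Measured by: DiI fluorescence, bottom read. Medium: Ham's F12 with 0.5% BSA, HEPES 25 mM, pH 7.4. Timing: 3 h uptake period with compound, 37 °C.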
Vif inh – HIV Vif inhibition | HEK293T cells, Vif self-association by quenched fluorescence, imaging, 24 h | inhibition, % at 7.49 µM | 0.35% of 340,000 active; in the data active = inhibition above about 50%, passing the limit was not always enough; inconclusive = no clear call, values can overlap the other calls; inactive = below about 31%
SR-BI HDL uptake – blocks mouse SR-BI lipid uptake from DiI-HDL. 0.96% of 320,000 active. Q61009. AID 488896. ldlA[mSR-BI] CHO cells, DiI-HDL uptake fluorescence, 3 h. inhibition, % at 12.5 µM;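 active = mean replicate inhibition of at least 70% and a set share of replicates each scoring 70 or more; inconclusive = meets just one of the two criteria; inactive = fails both criteria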
NTR1 agonist – activates human neurotensin receptor 1; P30989; NTR1-U2OS beta-arrestin-GFP spot imaging, agonist mode; activation, % at 20 µM; 0.17% of 330,000 active;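 active = activation at or above 40% of the spot to cytoplasm intensity ratio, with at least 20 cells analyzed; inconclusive = wells under 20 cells, flagged as cytotoxic or low count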
Target sequence (P30989 whole entry, looked up): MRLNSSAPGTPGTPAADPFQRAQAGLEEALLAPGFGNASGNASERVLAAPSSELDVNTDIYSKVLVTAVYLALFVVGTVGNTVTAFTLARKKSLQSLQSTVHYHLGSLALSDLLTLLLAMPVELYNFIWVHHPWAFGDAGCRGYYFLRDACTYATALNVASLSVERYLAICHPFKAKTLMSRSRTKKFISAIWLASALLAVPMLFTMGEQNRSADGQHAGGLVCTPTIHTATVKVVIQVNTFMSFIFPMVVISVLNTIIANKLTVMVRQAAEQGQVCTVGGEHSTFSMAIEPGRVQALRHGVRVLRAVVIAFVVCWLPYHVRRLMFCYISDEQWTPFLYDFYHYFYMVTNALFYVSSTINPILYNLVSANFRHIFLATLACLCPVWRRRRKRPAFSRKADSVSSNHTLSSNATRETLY
V-ATPase pHluor – regulators of yeast V-ATPase proton transport; 0.37% of 350,000 active; S. cerevisiae, pHLuorin cytosolic pH fluorescence; AID 504577; response, % at 10 µM; in the data active = response mostly above about 7.3%, no sharp cut-off; inactive = mostly below about 5.4%; also: actives read high
Each line names hits and unclear results; the compound was inactive in the other large screens.

Cc1cccc(CN2C(=O)/C(=C\c3ccc(C(=O)NCCN4CCOCC4)cc3)Sc3ccccc32)c1	none (no result: CaV13 FRET inh)
CCC(C(=O)OCC(=O)N1C(C)CCCC1C)c1ccccc1 (stereo not given)	V-ATPase pHluor 284
COc1ccc(OC)c(NC(=O)c2cc(-c3ccc(C)cc3O)n[nH]2)c1	none
CCNc1sc(C(=O)c2cccs2)c(N)c1-c1nc2ccccc2s1	SR-BI HDL uptake 97.5
C/C(=N\NC(N)=S)c1ccccc1	SR-BI HDL uptake 86
COc1ccc(/C=C/C(=O)NC(=S)N2CCSCC2)cc1	none
Cc1ccccc1NC(=O)Cc1nc(COC(=O)CCc2ccccc2)cs1	none
C(=N\Nc1nc(Nc2ccccc2)nc(N2CCOCC2)n1)/c1c[nH]c2ccccc12	none (no result: CaV13 FRET inh, SR-BI uptake up, Vif inh, SR-BI HDL uptake, V-ATPase pHluor)
CCCCCCCOC(=O)C[N+](C)(C)CCOC1CC2CCC1(C)C2(C)C (stereo not given)	SR-BI uptake up 68.8 (no result: NTR1 agonist)
CN(CC(=O)Nc1ccc(F)cc1)C(=O)CSc1nc2ncc(Cl)cc2[nH]1	V-ATPase pHluor 74
CCOC(=O)CNC(=O)c1cc(C)oc1C	none (no result: CaV13 FRET inh, SR-BI uptake up, Vif inh, SR-BI HDL uptake, V-ATPase pHluor)
O=C(NCc1ccccc1)[C@@H]1CCCN1C(=O)[C@H]1CCCN1C(=O)c1ccccc1F	none (no result: SR-BI uptake up, Vif inh, SR-BI HDL uptake, NTR1 agonist, V-ATPase pHluor)
CCOc1ccccc1C=NNC(=O)c1cccc2ccccc12	none (no result: NTR1 agonist)
COc1ccc(Nc2nc(-c3ccncc3)nc3ccccc23)cc1	SR-BI HDL uptake 80
CCc1ccc(OC2(C)CCN(Cc3ccccc3OC(F)F)C2)cc1 (stereo not given)	Vif inh 73 (no result: SR-BI uptake up, SR-BI HDL uptake, NTR1 agonist, V-ATPase pHluor)
CCOC(=O)C1C(=O)NC(N2CCCCC2)=NC1c1ccco1 (stereo not given)	V-ATPase pHluor 14.9
Nc1c2c(nc3ccccc13)CCCC2	none
CC(=O)Nc1ccc(-c2ccnc3c2CC(C(=O)NCCc2ccccc2)O3)cc1 (stereo not given)	none (no result: SR-BI uptake up, SR-BI HDL uptake, NTR1 agonist, V-ATPase pHluor)
COc1cc(O)cc2c1[C@@H]1Oc3c(ccc(O)c3CC=C(C)C)[C@@H]1CO2	SR-BI HDL uptake 85 (no result: CaV13 FRET inh)
Cc1nnc(NC(=O)c2ccc3ccccc3c2)s1	none
COc1ccc(C(=O)C2CCCN(S(=O)(=O)c3ccc(C(C)=O)cc3)C2)c(C)c1 (stereo not given)	none
Nc1c2ccccc2nc2ccccc12	CaV13 FRET inh 40
Cc1ccc(C)c2sc(NC(=O)c3ccc(N4C(=O)CCC4=O)cc3)nc12	SR-BI HDL uptake 79
Cc1nc2c(ccc3nc(NC(=O)c4ccc5c(c4)OCCO5)sc32)s1	SR-BI HDL uptake 74.9
COCCOC(=O)c1c(C)n(C)c2ccc(OC(=O)c3c(OC)cccc3OC)cc12	SR-BI uptake up 397
Cc1cc(/C=N/NC(N)=S)c(C)n1-c1ccc(Cl)c(Cl)c1	SR-BI HDL uptake 81
CCOC(=O)C1=C(C(=O)OCC)C2N(Cc3ccc(C(F)(F)F)cc3)c3ccccc3[C@@]23C[C@@H](C(=O)OC)N(S(=O)(=O)c2ccc(OC)cc2)C3=N1 (stereo not given in full)	none (no result: SR-BI uptake up, Vif inh, SR-BI HDL uptake, NTR1 agonist, V-ATPase pHluor)
CSc1sc(C(=O)NN)c2c1C1(CCC2)SCCS1	SR-BI HDL uptake 107
CCNC(=S)N/N=C/c1cc(C)n(-c2ccc(Cl)cc2)c1C	none
Cc1cc(C)c(OCCOCCN2CCCC2)c(C)c1	none
C=CCOC(=O)C(C#N)c1nc2ccccc2nc1N1CCN(Cc2ccccc2)CC1 (stereo not given)	SR-BI HDL uptake 84.4
O=C(CCC1CCCNC1)c1ccccc1 (stereo not given)	none (no result: CaV13 FRET inh, SR-BI uptake up, Vif inh, SR-BI HDL uptake, V-ATPase pHluor)
Cc1ccc(C(=O)COC(=O)c2cc(=O)[nH]c3ccccc23)cc1C	Vif inh 66
O=[N+]([O-])c1ccc(N/N=C/c2sc(N3CCOCC3)nc2-c2ccccc2)c(S(=O)(=O)Nc2ccc(Cl)cc2)c1	SR-BI HDL uptake 118 (no result: NTR1 agonist)
COc1ccc(C2=NN(C(=O)c3ccccc3)C(c3ccc(OC)c(OC)c3)C2)c(O)c1 (stereo not given)	none
C[C@H](NC(=O)c1nc[nH]c1C(=O)N[C@@H](C)C(=O)OCc1ccccc1)C(=O)OCc1ccccc1	Vif inh 67.7
COc1ccc(C(=O)Nc2ccc(N3CCN(C(=O)c4ccccc4C)CC3)cc2)cc1	none
O=C(O)c1cc([N+](=O)[O-])c(NCCC2=CCCCC2)c([N+](=O)[O-])c1	none
CCC(COC)NCc1cn(-c2ccc(OC)cc2)nc1-c1cccc(F)c1 (stereo not given)	none
CCCN1C(=O)c2n[nH]c(C)c2C1c1ccc(Br)cc1 (stereo not given)	none (no result: SR-BI uptake up, Vif inh, SR-BI HDL uptake, NTR1 agonist, V-ATPase pHluor)
CCC(=O)Nc1ccc(-c2cc(-c3ccccc3)nc(-c3ccc(NC(=O)CC)cc3)n2)cc1	SR-BI uptake up 103
Cc1ccc(C(=O)N2CCN(c3ccccc3Cl)CC2)cc1[N+](=O)[O-]	none
CCN(C(=O)c1cn(C)c(=O)c2cc(OC)c(OC)cc12)c1cc(OC)ccc1OC	SR-BI uptake up 67 (no result: CaV13 FRET inh)
COc1cc(C(=O)NCC2CCCO2)ccc1OCc1ccc(Cl)cc1Cl (stereo not given)	SR-BI HDL uptake 78.8
CCOC(=O)C1=C(C)NC(=S)NC1c1ccc(OCC(=O)N2CCCCC2)cc1 (stereo not given)	SR-BI HDL uptake 73
O=C(CSC1=NCCN1)NC12CC3CC(CC(C3)C1)C2	SR-BI HDL uptake 73.2
CN(c1cccc(NC(=O)CN(c2ccc(F)cc2)S(C)(=O)=O)c1)S(C)(=O)=O	none
COc1ccc(Nc2nc(-c3ccccc3)nc3ccccc23)c(OC)c1	SR-BI HDL uptake 76
CC(C)c1ccc(N(C(=O)c2ccco2)C(C(=O)NC2CCCC2)c2ccncc2)cc1 (stereo not given)	V-ATPase pHluor 13.7
Oc1cccc(Nc2nc(-c3ccccc3Cl)nc3ccccc23)c1	none (no result: Vif inh)
CCOC(=O)C1(C)CCN1C(=O)c1csnn1 (stereo not given)	none (no result: SR-BI uptake up, SR-BI HDL uptake, NTR1 agonist, V-ATPase pHluor)
Cc1cc(C)n(-c2ccc(C(=O)Nc3cccc(S(=O)(=O)N(C)C)c3)cc2)n1	none
O=[N+]([O-])c1ccc(N/N=C/c2sc(N3CCOCC3)nc2-c2ccccc2)c(S(=O)(=O)Nc2ccccc2Cl)c1	none (no result: NTR1 agonist)
O=S(=O)(NCC(c1ccc2c(c1)OCO2)N1CCOCC1)c1ccccc1 (stereo not given)	SR-BI uptake up 347
O=C(COC(=O)[C@H](Cc1ccccc1)NC(=O)c1cccs1)Nc1c(Cl)cccc1Cl	none
CCC1CN(C(=O)NCc2ccc(C)cc2)c2cc(C)ccc2O1 (stereo not given)	SR-BI HDL uptake 78
CCOC(=S)SCC(=O)N1CCc2ccccc2C1C1C(=O)CC(C)(C)CC1=O (stereo not given)	none
COc1cc(NC(=O)c2ccc(Cl)cc2Cl)ccc1NC(=O)c1cccs1	SR-BI HDL uptake 73.3
C#CCSc1nnc(-c2sc(-c3ccccc3)nc2C)n1C	SR-BI HDL uptake 74.4
Cc1nn(-c2ccccc2)nc1C(=O)Nc1nnc(C(F)(F)F)s1	none
